Measurements from ChEMBL document CHEMBL2086340, “Synthesis and biological evaluation of 2-benzylamino-4(5)-(6-methylpyridin-2-yl)-5(4)-([1,2,4]triazolo[1,5-a]-pyridin-6-yl)thiazoles as transforming growth factor-β type 1 receptor kinase inhibitors” (Eur J Med Chem, 2012).

How the values were obtained:
[1] = target: Mitogen-activated protein kinase 14 (Homo sapiens, UniProt Q16539); assay: Inhibition of human recombinant p38alpha expressed in Escherichia coli using ATF2 as a substrate by radioisotopic protein kinase assay
Chain of Mitogen-activated protein kinase 14 (Q16539 whole entry, the tested form may be a part): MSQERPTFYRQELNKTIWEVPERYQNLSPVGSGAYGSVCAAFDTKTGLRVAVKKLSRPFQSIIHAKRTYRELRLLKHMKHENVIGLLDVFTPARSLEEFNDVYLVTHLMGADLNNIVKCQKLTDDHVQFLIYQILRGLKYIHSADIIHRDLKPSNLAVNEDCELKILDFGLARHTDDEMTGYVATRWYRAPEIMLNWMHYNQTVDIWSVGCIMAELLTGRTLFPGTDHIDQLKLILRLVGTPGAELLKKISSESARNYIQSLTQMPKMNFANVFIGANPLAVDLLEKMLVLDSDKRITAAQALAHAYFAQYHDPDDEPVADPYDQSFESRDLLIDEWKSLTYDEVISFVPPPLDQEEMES

TGF-beta receptor type-1 = target: T1, TGF-beta receptor type-1 (Homo sapiens, UniProt P36897); assay: Inhibition of human recombinant GST-fused ALK5 expressed in Sf9 cells using casein as a substrate by radioisotopic protein kinase assay
T1 sequence (P36897 whole entry): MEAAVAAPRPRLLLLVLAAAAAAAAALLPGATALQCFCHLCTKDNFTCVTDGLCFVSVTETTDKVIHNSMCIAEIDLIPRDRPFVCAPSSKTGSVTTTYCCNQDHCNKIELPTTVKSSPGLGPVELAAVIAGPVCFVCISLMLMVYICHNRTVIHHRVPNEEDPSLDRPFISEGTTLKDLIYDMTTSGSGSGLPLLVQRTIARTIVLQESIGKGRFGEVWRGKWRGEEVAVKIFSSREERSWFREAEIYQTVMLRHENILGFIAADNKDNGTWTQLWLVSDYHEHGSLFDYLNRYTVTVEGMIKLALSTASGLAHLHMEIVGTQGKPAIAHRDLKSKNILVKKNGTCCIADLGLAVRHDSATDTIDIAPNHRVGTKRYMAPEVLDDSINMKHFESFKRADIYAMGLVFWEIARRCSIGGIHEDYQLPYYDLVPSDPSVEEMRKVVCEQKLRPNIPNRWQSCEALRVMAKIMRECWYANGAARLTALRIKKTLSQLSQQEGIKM

Homo sapiens = species: Homo sapiens; assay: Selectivity index, ratio of IC50 for human recombinant p38alpha to IC50 for human recombinant ALK5
How it was run: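 Index is IC50(p38α)/IC50(ALK5), each from a radioisotopic ³³P protein kinase assay run by a contract lab. The p38α was untagged human recombinant protein expressed in E. coli and purified on Ni–NTH–agarose, with ATF2 as substrate. The ALK5 kinase domain was human recombinant GST-fusion protein from baculovirus-infected Sf9 cells, with casein as substrate.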

Compound | IC50 [1] [nM] | IC50 (TGF-beta receptor type-1) [nM] | Ratio IC50 (Homo sapiens)
Cc1cccc(-c2nc(NCc3ccccc3OC(F)(F)F)sc2-c2ccc3ncnn3c2)n1 | > 10000 | 35.9 | > 279
Cc1cccc(-c2[nH]c(Cc3cccc(C(N)=O)c3)nc2-c2ccc3nccnc3c2)n1 |  |  | 28
Cc1cccc(-c2nc(NCc3ccccc3Cl)sc2-c2ccc3ncnn3c2)n1 | 5860 | 15.5 | 378
Cc1cccc(-c2nc(NCc3cc(Cl)cc(Cl)c3)sc2-c2ccc3ncnn3c2)n1 | > 10000 | 15.1 | > 662
Cc1cccc(-c2nc(NCc3cccc(Cl)c3Cl)sc2-c2ccc3ncnn3c2)n1 | > 10000 | 34.3 | > 292
Cc1cccc(-c2nc(NCc3ccc(C(N)=O)cc3)sc2-c2ccc3ncnn3c2)n1 | > 10000 | 25.7 | > 389
COc1ccc(CNc2nc(-c3cccc(C)n3)c(-c3ccc4ncnn4c3)s2)cc1OC | > 10000 | 47.7 | > 210
Cc1cccc(-c2sc(NCc3ccccc3)nc2-c2ccc3ncnn3c2)n1 | 8820 | 24.5 | 360
Cc1cccc(-c2nc(NCc3cc(F)cc(F)c3)sc2-c2ccc3ncnn3c2)n1 | 3820 | 8.92 | 428
COc1cc(CNc2nc(-c3cccc(C)n3)c(-c3ccc4ncnn4c3)s2)cc(OC)c1 | 7990 | 16.5 | 484
Cc1cccc(-c2nc(NCc3ccc(C#N)cc3)sc2-c2ccc3ncnn3c2)n1 | > 10000 | 30.8 | > 325
Cc1cccc(-c2sc(NCc3ccccc3F)nc2-c2ccc3ncnn3c2)n1 | > 10000 | 21.2 | > 472
Cc1cccc(-c2nc(NCc3ccccc3F)sc2-c2ccc3ncnn3c2)n1 | > 10000 | 10.4 | > 962
Cc1cccc(-c2sc(NCc3cccc(C(N)=O)c3)nc2-c2ccc3ncnn3c2)n1 | > 10000 | 12 | > 833
COc1ccc(CNc2nc(-c3cccc(C)n3)c(-c3ccc4ncnn4c3)s2)cc1 | > 10000 | 24.3 | > 412
Cc1cccc(-c2sc(NCc3cccc(C#N)c3)nc2-c2ccc3ncnn3c2)n1 | > 10000 | 25.1 | > 398
COc1cccc(CNc2nc(-c3cccc(C)n3)c(-c3ccc4ncnn4c3)s2)c1OC | > 10000 | 43.5 | > 230
Cc1cccc(-c2nc(NCc3cccc(F)c3F)sc2-c2ccc3ncnn3c2)n1 | 7200 | 29.4 | 245
Cc1cccc(-c2nc(NCc3ccc(OC(F)(F)F)cc3)sc2-c2ccc3ncnn3c2)n1 | > 10000 | 60.9 | > 164

Further lines, results first:

IC50 [1] [nM] | IC50 (TGF-beta receptor type-1) [nM] | Ratio IC50 (Homo sapiens) | Compound
9200 | 8.61 | 1070 | Cc1cccc(-c2nc(NCc3ccc(F)cc3)sc2-c2ccc3ncnn3c2)n1
7390 | 19.3 | 383 | Cc1cccc(-c2nc(NCc3cccc(OC(F)(F)F)c3)sc2-c2ccc3ncnn3c2)n1
3780 | 9.26 | 408 | Cc1cccc(-c2nc(NCc3cccc(C#N)c3)sc2-c2ccc3ncnn3c2)n1
6190 | 13.6 | 455 | Cc1cccc(-c2nc(NCc3cccc(C(N)=O)c3)sc2-c2ccc3ncnn3c2)n1
> 10000 | 8.75 | > 1140 | Cc1ccc(CNc2nc(-c3cccc(C)n3)c(-c3ccc4ncnn4c3)s2)cc1
> 10000 | 21.9 | > 457 | Cc1cccc(-c2nc(NCc3ccc(Cl)c(Cl)c3)sc2-c2ccc3ncnn3c2)n1
3280 | 10.2 | 322 | Cc1cccc(-c2nc(NCc3cccc(Cl)c3)sc2-c2ccc3ncnn3c2)n1
> 10000 | 11.4 | > 877 | COc1cccc(CNc2nc(-c3cccc(C)n3)c(-c3ccc4ncnn4c3)s2)c1
> 10000 | 16.9 | > 592 | Cc1cccc(-c2nc(NCc3ccccc3C)sc2-c2ccc3ncnn3c2)n1
5370 | 11.2 | 479 | Cc1cccc(CNc2nc(-c3cccc(C)n3)c(-c3ccc4ncnn4c3)s2)c1
> 10000 | 15.8 | > 633 | Cc1cccc(-c2nc(NCc3ccc(Cl)cc3)sc2-c2ccc3ncnn3c2)n1
3530 | 7.01 | 504 | Cc1cccc(-c2nc(NCc3cccc(F)c3)sc2-c2ccc3ncnn3c2)n1
> 10000 | 22.1 | > 452 | Cc1cccc(-c2nc(NCc3cccc(C)c3C)sc2-c2ccc3ncnn3c2)n1
3580 | 7.43 | 482 | Cc1cccc(-c2nc(NCc3ccc(F)c(F)c3)sc2-c2ccc3ncnn3c2)n1
> 10000 | 22 | > 455 | Cc1cc(C)cc(CNc2nc(-c3cccc(C)n3)c(-c3ccc4ncnn4c3)s2)c1
5530 | 11.3 | 489 | Cc1cccc(-c2nc(NCc3ccccc3)sc2-c2ccc3ncnn3c2)n1
